# From ChEMBL document CHEMBL4373710, “DNA Structural Alteration Leading to Antibacterial Properties of 6-Nitroquinoxaline Derivatives” (J Med Chem, 2019)
# The source made the active and inactive calls. The calls are words filed in the database; no cut-off is given here.
# Assays:
# [1] = Antibacterial activity against Arthrobacter chlorophenolicus A6MTCC3706 by broth microdilution assay; format: functional; details: Pseudarthrobacter chlorophenolicus
# In short: (§1)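 Broth microdilution per CLSI; 5×10^5 cfu/mL bacteria in LB broth; compounds from DMSO stocks, final DMSO under 0.6%, with DMSO control. Plates incubated at the strain's recommended growth temperature and time; growth read as OD600.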
# HEK293 = experiment: Cytotoxicity against HEK293 cells measured after 24 hrs by MTT assay; format: cell-based; details: Homo sapiens, HEK293, 24 h
# In short: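 HEK 293 cells, 4000/well, seeded overnight in DMEM + 10% FBS at 37°C in CO2; compound dose series for 24 h (final DMSO <0.5%, DMSO-only control). MTT at 1 mg/mL final for 3 h, formazan dissolved in DMSO, absorbance 595 nm; IC50 from triplicate OD data.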
# Calf thymus DNA [2] = experiment: Binding affinity to calf thymus DNA assessed as appearance of induced CD at 15 to 60 uM by circular dichroism method; format: nucleic-acid assay; details: Bos taurus
# Pseudomonas aeruginosa = experiment: Antibacterial activity against Pseudomonas aeruginosa MTCC1688 by broth microdilution assay; format: functional; in short: as §1
# [3] = Binding affinity to pCDNA 3.1 (unknown origin) assessed as DNA unwinding effect up to 6:1 compound to DNA ratio measured after 16 hrs by EtBr staining agarose gel shift assay
# In short: (§2)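 pCDNA3.1 plasmid (amplified in E. coli DH5α), 40 µM, in 50 mM NaP pH 7, 10 mM NaCl, mixed with compound at set compound:DNA base-pair ratios; 16 h at 37°C. Run on 1% agarose at 50 V ~3 h, stained with EtBr 1 µg/mL for 5 min, imaged.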
# Staphylococcus aureus = experiment: Antibacterial activity against Staphylococcus aureus MTCC737 measured after 6 hrs by broth microdilution assay; format: functional; details: MTCC737, 6 h; in short: as §1
# DNA [4] = experiment: Binding affinity to Escherichia coli pBR322 DNA assessed as DNA compaction up to 5:1 compound to DNA ratio by atomic force microscopic analysis; format: nucleic-acid assay
# In short: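 Supercoiled pBR322 plasmid treated with compound at [compound]:[DNA bp] ratios from 0.5:1 up to 5:1, imaged by AFM; DNA height measured.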
# Calf thymus DNA [5] = experiment: Binding affinity to calf thymus DNA by isothermal titration calorimetric analysis; format: nucleic-acid assay; details: Bos taurus
# [6] = system: Staphylococcus epidermidis; experiment: Antibacterial activity against Staphylococcus epidermidis MTCC3615 by broth microdilution assay; format: functional; in short: as §1
# Escherichia coli = experiment: Antibacterial activity against Escherichia coli MTCC1916 by broth microdilution assay; format: functional; in short: as §1
# Calf thymus DNA [7] = experiment: Binding affinity to calf thymus DNA assessed as change in B-DNA structure at 15 to 60 uM by circular dichroism method; format: nucleic-acid assay; details: Bos taurus
# [8] = Solubility of the compound in pH 7 phosphate buffer at 100 uM by UV absorption spectra analysis; format: physicochemical; details: pH 7, 100 µM
# [9] = Selectivity index, ratio of IC50 for HEK293 cells to MIC for Staphylococcus aureus MTCC737; format: toxicity; details: human, read-out: Selectivity Index
# [10] = Binding affinity to pCDNA 3.1 (unknown origin) assessed as DNA unwinding effect at 5:1 compound to DNA ratio measured after 16 hrs by EtBr staining agarose gel shift assay; in short: as §2
# DNA [11] = experiment: Inhibition of ethidium bromide binding to Staphylococcus aureus DNA assessed as Stern-Volmer quenching constant by fluorescence assay; format: nucleic-acid assay
# In short: (§3)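 Fluorescence intercalator displacement: S. aureus genomic DNA 10 µM plus EtBr 5 µM in 10 mM NaP pH 7, 10 mM NaCl, 1% DMSO, at 25 and 37 °C; titrated with 2.5–100 µM compound. Excitation 480 nm, emission 520–700 nm, inner-filter corrected, triplicates; Stern–Volmer analysis, F0/F = 1 + Ksv[Q].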
# Calf thymus DNA [12] = experiment: Binding affinity to calf thymus DNA assessed as appearance of induced CD at […] by circular dichroism method; format: nucleic-acid assay; details: Bos taurus
# DNA [13] = experiment: Inhibition of ethidium bromide binding to Staphylococcus aureus DNA by fluorescence assay; format: nucleic-acid assay; in short: as §3
# [14] = Binding affinity to pCDNA 3.1 (unknown origin) assessed as DNA unwinding effect at 1:1 to 5:1 compound to DNA ratio measured after 16 hrs by EtBr staining agarose gel shift assay; in short: as §2
# Calf thymus DNA [15] = experiment: Binding affinity to calf thymus DNA assessed as change in B-DNA structure at 265 nm by circular dichroism method; format: nucleic-acid assay; details: Bos taurus
# [16] = Binding affinity to pCDNA 3.1 (unknown origin) assessed as DNA condensation at 5:1 compound to DNA ratio measured after 16 hrs by EtBr staining agarose gel shift assay; in short: as §2
# [17] = Binding affinity to pCDNA 3.1 (unknown origin) assessed as DNA unwinding effect at 1:1 compound to DNA ratio measured after 16 hrs by EtBr staining agarose gel shift assay; in short: as §2
SMILES,MIC [1] [µg/mL],MIC (Pseudomonas aeruginosa) [µg/mL],MIC (Staphylococcus aureus) [µg/mL],MIC [6] [µg/mL],MIC (Escherichia coli) [µg/mL],IC50 (HEK293) [µg/mL],further results
CN(C)CCCNc1nc2cc([N+](=O)[O-])ccc2nc1NCc1ccc(Cl)cc1,2.49,> 207,3.11,6.22,> 207,10.7,–
COc1ccccc1CNc1nc2ccc([N+](=O)[O-])cc2nc1NCCCN(C)C,6.16,> 200,8.21,6.16,> 200,36.1,–
CN(C)CCCNc1nc2cc([N+](=O)[O-])ccc2nc1NCc1ccccc1,7.6,57,11.4,13.3,114,2.74,–
COc1ccc(CNc2nc3ccc([N+](=O)[O-])cc3nc2NCCCN(C)C)cc1,4.1,> 200,10.3,5.13,> 200,38.6,–
CN(C)CCCNc1nc2cc([N+](=O)[O-])ccc2nc1NCc1ccccc1Br,2.76,> 230,3.45,4.59,> 230,51.9,selectivity ratio [9]: 15
CN(C)CCCNc1nc2cc([N+](=O)[O-])ccc2nc1NCc1ccc(Cl)c(C(F)(F)F)c1,1.69,> 240,1.69,0.96,7.24,3.26,–
CN(C)CCCNc1nc2cc([N+](=O)[O-])ccc2nc1NCc1ccc(F)cc1,3.98,> 200,7.97,5.98,86.3,4.28,Activity [10]: Active
CN(C)CCCNc1nc2cc([N+](=O)[O-])ccc2nc1NCc1cccc(C(F)(F)F)c1,1.57,> 200,0.89,0.89,34.3,7.99,selectivity ratio [9]: 9; KSV (DNA [11]): 1.7 ×10⁴ /M; Activity (Calf thymus DNA [12]): Dose-dependent effect; inhibition (DNA [13]): Dose-dependent effect; Activity [14]: Active; Ka (Calf thymus DNA [5]): 3.06 ×10⁴ /M; Activity (Calf thymus DNA [15]): Dose-dependent effect
CN(C)CCCNc1nc2cc([N+](=O)[O-])ccc2nc1NCc1ccccc1C(F)(F)F,2.91,> 224,3.36,2.24,68.3,24.7,–
CN(C)CCCNc1nc2cc([N+](=O)[O-])ccc2nc1NCc1cc(C(F)(F)F)cc(C(F)(F)F)c1,1.81,> 250,1.03,0.52,> 250,4.32,KSV (DNA [11]): 2 ×10⁴ /M; Activity (Calf thymus DNA [12]): Dose-dependent effect; inhibition (DNA [13]): Dose-dependent effect; Activity [16]: Active; Ka (Calf thymus DNA [5]): 9.9 ×10⁴ /M; Activity (Calf thymus DNA [15]): Dose-dependent effect; Activity [17]: Active
CN(C)CCCNc1nc2cc([N+](=O)[O-])ccc2nc1NCc1ccc(Br)cc1,2.29,> 230,3.45,3.45,4.59,9.63,–

# Second part, led by results:
MIC [1] [µg/mL],MIC (Pseudomonas aeruginosa) [µg/mL],MIC (Staphylococcus aureus) [µg/mL],MIC [6] [µg/mL],MIC (Escherichia coli) [µg/mL],SMILES,IC50 (HEK293) [µg/mL],further results
> 200,> 200,> 200,> 200,> 200,O=[N+]([O-])c1ccc2nc(NCc3ccc(C(F)(F)F)cc3)c(N3CCCCC3)nc2c1,> 200,Activity (Calf thymus DNA [2]): inactive; Activity [3]: inactive; Activity (DNA [4]): inactive; Activity (Calf thymus DNA [5]): inactive; Activity (Calf thymus DNA [7]): inactive; solubility [8]: Soluble
4.32,10.8,3.03,4.32,4.32,O=[N+]([O-])c1ccc2nc(NCc3ccc(C(F)(F)F)cc3)c(N3CCNCC3)nc2c1,9.61,–
2.29,13.8,4.59,2.29,4.59,CN(C)CCCNc1nc2cc([N+](=O)[O-])ccc2nc1NCc1cccc(Br)c1,3.66,–
1.76,> 250,3.78,3.78,3.78,CN1CCN(CCCNc2nc3cc([N+](=O)[O-])ccc3nc2NCc2ccc(C(F)(F)F)cc2)CC1,9.53,–
0.07,> 200,0.04,0.02,21,CS[C@@H]1SC[C@H]2C(=O)N(C)[C@@H](C(C)C)C(=O)OC[C@@H](NC(=O)c3cnc4ccccc4n3)C(=O)N[C@@H](C)C(=O)N(C)[C@@H]1C(=O)N(C)[C@@H](C(C)C)C(=O)OC[C@@H](NC(=O)c1cnc3ccccc3n1)C(=O)N[C@@H](C)C(=O)N2C,0.014,–
2.33,> 235,0.93,1.63,35,CN(C)CCCNc1nc2cc([N+](=O)[O-])ccc2nc1NCc1cc(F)cc(C(F)(F)F)c1,2.67,–
6.9,> 200,4.93,7.89,75.6,Cc1ccccc1CNc1nc2ccc([N+](=O)[O-])cc2nc1NCCCN(C)C,27.6,–
3.47,> 230,3.47,3.47,2.31,CN(C)CCCCNc1nc2cc([N+](=O)[O-])ccc2nc1NCc1ccc(C(F)(F)F)cc1,9.73,–
4.46,> 220,4.46,4.46,> 220,CN1CCN(c2nc3cc([N+](=O)[O-])ccc3nc2NCc2ccc(C(F)(F)F)cc2)CC1,6.99,–
2.76,> 200,5.92,3.94,110,Cc1ccc(CNc2nc3ccc([N+](=O)[O-])cc3nc2NCCCN(C)C)cc1,15.8,–
